Activity calls are given as the source filed them. The rule behind the calls is not given here.
Columns and labels:
[1] = Tmax in ICR mouse at 10 mg/kg, po measured upto 24 hrs by LC-MS/MS analysis; assay type: ADME, organism-based; conditions: in vivo
How it was run: (§1)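 Female ICR mice, n=3 per group, given test compound orally. Blood sampled at 0.5, 1, 2, 4, 7 and 24 h post dose; plasma levels quantified by LC-MS/MS. Parameters from non-compartmental analysis.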

Histamine H3 receptor = Histamine H3 receptor (Homo sapiens, UniProt Q9Y5N1); test: Displacement of [3H]-N-alpha-methylhistamine from recombinant human histamine H3 receptor after 60 mins by radiometric scintillation counting analysis
[2] = AUC (all) in ICR mouse at 10 mg/kg, po measured upto 24 hrs by LC-MS/MS analysis; assay type: ADME, organism-based; design: route oral, dose 10 mg/kg, time <=24; conditions: in vivo; how it was run: as §1
[3] = Ratio of anti-pruritus activity in ICR mouse with histamine-induced itching assessed as free plasma concentration causing 50% reduction of scratching bouts at 10 mg/kg, po administered 30 mins prior to histamine challenge and measured upto 20 mins to Ic50 for displacement of [3H]-histamine from recombinant mouse histamine H4 receptor expressed in CHO-K1 cell membranes
How it was run: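 Itch model: female ICR mice (n=8-10), back clipped 24 h earlier, dosed orally in 20% hydroxypropyl-β-cyclodextrin 30 min before intradermal histamine (300 nmol, saline). Scratching bouts were videorecorded for 20 min. Free plasma concentration taken at Tmax. Binding used CHO-K1 mouse H4R membranes with [3H]histamine in 50 mM Tris-HCl pH 7.4, 30 min at 27 °C, then filtration and scintillation counting.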

[4] = AUC (all) in ICR mouse at 2 mg/kg, po measured upto 24 hrs by LC-MS/MS analysis; assay type: ADME, organism-based; design: route oral, dose 2 mg/kg, time <=24; conditions: in vivo; how it was run: as §1
Mus musculus = test: Anti-pruritus activity in ICR mouse with histamine-induced itching assessed as reduction of scratching bouts administered orally 30 mins prior to histamine challenge and measured upto 20 mins; assay type: functional, organism-based; conditions: dose 2-50 mg/kg, time 50.0 min
[5] = Tmax in ICR mouse at 50 mg/kg, po measured upto 24 hrs by LC-MS/MS analysis; assay type: ADME, organism-based; conditions: in vivo; how it was run: as §1
[6] = biological target: T1, 5-hydroxytryptamine receptor 3A (Homo sapiens) (UniProt P46098); test: Displacement of [3H]BRL 43694 from human recombinant 5-HT3 receptor at 10 uM after 120 mins by scintillation counting analysis relative to control
T1 sequence (whole entry): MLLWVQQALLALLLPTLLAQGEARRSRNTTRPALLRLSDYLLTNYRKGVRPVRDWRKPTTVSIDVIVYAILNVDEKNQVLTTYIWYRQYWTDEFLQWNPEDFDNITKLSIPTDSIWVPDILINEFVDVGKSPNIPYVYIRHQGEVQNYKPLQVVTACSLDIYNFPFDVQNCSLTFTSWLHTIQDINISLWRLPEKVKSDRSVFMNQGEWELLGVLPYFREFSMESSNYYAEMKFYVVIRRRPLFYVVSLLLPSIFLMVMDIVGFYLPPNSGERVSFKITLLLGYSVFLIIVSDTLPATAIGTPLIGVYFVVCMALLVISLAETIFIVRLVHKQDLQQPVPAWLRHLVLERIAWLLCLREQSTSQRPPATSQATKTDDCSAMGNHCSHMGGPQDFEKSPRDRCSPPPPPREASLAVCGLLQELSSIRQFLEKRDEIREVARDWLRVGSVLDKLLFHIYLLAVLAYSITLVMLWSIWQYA

Chain of Histamine H3 receptor (Q9Y5N1 whole entry): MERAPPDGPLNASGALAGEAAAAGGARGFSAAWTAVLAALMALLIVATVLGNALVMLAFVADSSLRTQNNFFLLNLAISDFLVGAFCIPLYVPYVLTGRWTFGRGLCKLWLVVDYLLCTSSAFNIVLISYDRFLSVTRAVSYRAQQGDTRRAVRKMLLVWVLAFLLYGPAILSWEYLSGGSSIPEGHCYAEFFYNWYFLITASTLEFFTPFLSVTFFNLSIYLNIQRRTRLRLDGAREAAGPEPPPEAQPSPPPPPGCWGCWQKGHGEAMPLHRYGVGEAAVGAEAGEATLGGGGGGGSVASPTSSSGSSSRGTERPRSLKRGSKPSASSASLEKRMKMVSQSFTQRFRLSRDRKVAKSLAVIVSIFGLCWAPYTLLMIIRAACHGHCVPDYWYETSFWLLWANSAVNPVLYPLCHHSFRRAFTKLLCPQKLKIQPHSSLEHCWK

## CNC1CN(c2nc3ncc(Br)cc3n3nnnc23)C1
[1]
  Tmax: 30 min
Histamine H3 receptor
  Activity: inactive
[2]
  AUC at 24 h: 5400 ng·h/mL
[3]
  Ratio: 3
[4]
  AUC at 24 h: 251 ng·h/mL
Mus musculus
  Activity: Dose-dependent effect
[5]
  Tmax: 30 min
[6]
  inhibition: 14%
